{
  "source": "paper PMC5823510",
  "about": "(Journal of the American Chemical Society, 2018)",
  "key": {"[1]": {"molecular_target": "T1, hOGG1 (Homo sapiens, UniProt O15527)", "T1 sequence (O15527 whole entry)": "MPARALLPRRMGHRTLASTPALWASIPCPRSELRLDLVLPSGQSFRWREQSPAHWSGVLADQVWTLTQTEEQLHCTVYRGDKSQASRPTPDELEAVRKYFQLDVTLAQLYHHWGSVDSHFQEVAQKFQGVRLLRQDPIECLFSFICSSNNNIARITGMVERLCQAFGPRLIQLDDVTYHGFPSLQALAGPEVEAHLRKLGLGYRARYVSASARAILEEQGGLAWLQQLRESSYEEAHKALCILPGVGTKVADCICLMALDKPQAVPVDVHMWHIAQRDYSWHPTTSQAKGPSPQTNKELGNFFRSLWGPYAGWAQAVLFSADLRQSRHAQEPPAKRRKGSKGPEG", "test": "OGG1 inhibitor assay with fluorogenic OGR1 probe", "format": "biochemical"}, "[2]": {"molecular_target": "Recombinant His-tagged OGG1 (Homo sapiens, UniProt O15527)", "sequence (O15527 whole entry)": "as above", "test": "Surface plasmon resonance", "format": "binding", "details": "Biacore 8K, 1:3 dilution series, highest concentration 4 μM"}, "[3]": {"molecular_target": "T1, hOGG1", "test": "Michaelis–Menten kinetics of hOGG1 with OGR1 probe", "format": "biochemical", "procedure,_shortened": "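Recombinant hOGG1 (100 nM) was preincubated 15 min at 37 °C in NEBuffer 4 (pH 7.9) with BSA, without or with test compound (200 nM or 2 μM). OGR1 fluorogenic substrate was added at 0.8–10 μM and fluorescence read at 460 nm (excitation 355 nm). Initial rates over 10 min gave Michaelis–Menten curves and Lineweaver–Burk plots, yielding Km and Vmax; kcat = Vmax/[enzyme].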"}, "[4]": {"molecular_target": "MTH1 (human MutT Homolog 1) (Homo sapiens, UniProt P36639)", "test": "Enzyme selectivity screen, MTH1", "format": "biochemical", "details": "20 μM"}, "[5]": {"tested_on": "dUTPase (deoxyuridine 5′-triphosphate nucleotidohydrolase)", "test": "Enzyme selectivity screen, dUTPase", "format": "biochemical", "details": "20 μM"}, "[6]": {"molecular_target": "NUDT16 (nucleoside diphosphate-linked moiety X-type motif 16) (Homo sapiens, UniProt Q96DE0)", "sequence (Q96DE0 whole entry, species assumed)": "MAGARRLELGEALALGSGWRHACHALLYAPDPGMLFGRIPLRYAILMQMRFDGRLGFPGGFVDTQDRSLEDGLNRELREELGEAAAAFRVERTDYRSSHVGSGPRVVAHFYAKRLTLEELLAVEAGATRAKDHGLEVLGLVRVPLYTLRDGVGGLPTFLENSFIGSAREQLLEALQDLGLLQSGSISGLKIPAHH", "test": "Enzyme selectivity screen, NUDT16", "format": "biochemical", "details": "20 μM"}, "[7]": {"molecular_target": "T2, hABH2 (human AlkB Homolog 2) (Homo sapiens, UniProt Q6NS38)", "T2 sequence (Q6NS38 1-261)": "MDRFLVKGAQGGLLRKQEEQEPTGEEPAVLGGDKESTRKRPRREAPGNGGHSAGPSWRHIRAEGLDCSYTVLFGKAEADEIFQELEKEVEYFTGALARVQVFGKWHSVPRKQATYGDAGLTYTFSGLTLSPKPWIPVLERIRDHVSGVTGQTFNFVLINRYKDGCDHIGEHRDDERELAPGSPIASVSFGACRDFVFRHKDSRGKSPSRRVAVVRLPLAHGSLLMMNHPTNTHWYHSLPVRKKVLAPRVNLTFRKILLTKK", "test": "Enzyme selectivity screen, hABH2", "format": "biochemical", "details": "20 μM"}, "[8]": {"molecular_target": "T3, hABH3 (human AlkB Homolog 3) (Homo sapiens, UniProt Q96Q83)", "T3 sequence (Q96Q83 1-286)": "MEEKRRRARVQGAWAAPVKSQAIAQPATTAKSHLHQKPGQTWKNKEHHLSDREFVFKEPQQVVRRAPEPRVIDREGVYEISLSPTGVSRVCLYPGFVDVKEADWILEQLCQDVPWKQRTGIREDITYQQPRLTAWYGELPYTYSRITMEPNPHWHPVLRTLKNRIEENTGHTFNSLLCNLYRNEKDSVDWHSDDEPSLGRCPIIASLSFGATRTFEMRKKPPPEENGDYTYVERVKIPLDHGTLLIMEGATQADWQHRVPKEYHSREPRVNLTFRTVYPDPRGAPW", "test": "Enzyme selectivity screen, hABH3", "format": "biochemical", "details": "20 μM"}, "[9]": {"molecular_target": "T4, SMUG1 (single-strand selective monofunctional uracil DNA glycosylase) (Homo sapiens, UniProt Q53HV7)", "T4 sequence (Q53HV7 1-270)": "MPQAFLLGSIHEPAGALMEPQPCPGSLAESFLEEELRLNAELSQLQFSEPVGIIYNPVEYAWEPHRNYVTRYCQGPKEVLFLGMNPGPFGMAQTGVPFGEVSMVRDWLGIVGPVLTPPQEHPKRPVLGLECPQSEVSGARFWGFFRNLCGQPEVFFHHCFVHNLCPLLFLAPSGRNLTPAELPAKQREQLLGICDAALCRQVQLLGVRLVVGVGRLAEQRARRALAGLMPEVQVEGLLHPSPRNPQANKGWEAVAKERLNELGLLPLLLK", "test": "Enzyme selectivity screen, SMUG1", "format": "biochemical", "details": "20 μM"}, "[10]": {"tested_on": "HEK293T cells", "test": "Toxicity via MTT assay, HEK293T", "format": "cell-based, human", "procedure,_shortened": "(§1)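 HEK293T cells (1.6×10^4/well, pre-grown 30 h) or HeLa cells (1.2×10^4/well, pre-grown 16 h) were cultured in DMEM with 10% FBS. They were exposed 24 h at 37 °C to test compound at 10 nM–100 μM, with 5% DMSO at 100 μM and 1% DMSO otherwise; medium-only and DMSO-matched controls were included. MTT was added at 0.5 mg/mL final, followed by 20 h solubilisation and absorbance reading at 550 and 650 nm.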"}, "[11]": {"tested_on": "HeLa cells", "test": "Toxicity via MTT assay, HeLa", "format": "cell-based, human", "procedure,_shortened": "as §1"}, "[12]": {"tested_on": "Caco-2 (clone C2BBel)", "test": "CACO-2 permeability assay", "format": "in vitro ADME", "details": "for Papp avg: average; for Papp R1: replicate R1"}, "[13]": {"molecular_target": "OGG1 in HeLa cells (Homo sapiens, UniProt O15527)", "sequence (O15527 whole entry)": "as the sequence (O15527 whole entry) above", "test": "Detection of 8-OG", "format": "cell-based", "details": "0.5 μM, 24 h, LC/MS-MS", "procedure,_shortened": "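HeLa cells were seeded at 2×10^6 per 10 cm dish in DMEM with 10% FBS and grown 12 h. They were then exposed 24 h at 37 °C to test compound at 5 or 0.5 μM, with compound-containing medium renewed every 6 h. Controls were untreated cells and H2O2 (0.5 mM) plus CrCl3 (0.3 mM). DNA (5 µg) was digested to nucleosides, and 8-oxodG was quantified by LC-MS/MS with 15N-labelled internal standards and normalised to dG.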"}, "[14]": {"molecular_target": "OGG1 activity in HeLa cell lysates (Homo sapiens, UniProt O15527)", "sequence (O15527 whole entry)": "as above", "test": "Inhibition of OGG1 activity in HeLa cell lysate", "format": "biochemical", "details": "0.5 μM, measured at 20 h", "procedure,_shortened": "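Cells were grown 48 h to confluence in DMEM with 10% FBS. Cytoplasmic fractions came from hypotonic swelling and needle lysis; nucleoplasmic fractions from 0.42 M NaCl extraction. The two were mixed 2:1. Each reaction held 100 ng/µL total protein, 2 µM pOGR1 fluorogenic probe, 10 mM MgCl2 and test compound at 0.5 μM, and ran […] at 37 °C. Fluorescence was read at 460 nm (excitation 355 nm).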"}, "[15]": {"molecular_target": "OGG1 activity in MCF-7 cell lysates (Homo sapiens, UniProt O15527)", "sequence (O15527 whole entry)": "as above", "test": "Inhibition of OGG1 activity in MCF-7 cell lysate", "format": "biochemical", "details": "MCF-7 lysate, 0.5 μM, measured at 20 h"}},
  "data": [
    {"smiles": "NC(=O)c1cccc(-c2ccc(S(=O)(=O)Nc3ccc4c(c3)N(C(=O)C3CC3)CCC4)cc2)c1", "note": "[Compound 41]", "values": [
      {"measurement": "Enzyme activity, % of control at 2 μM", "setting": "[1]; 2 μM compound, initial rate (first 12 min)", "value": "4.8 % of control"},
      {"measurement": "IC50", "setting": "[1]; OGR1 assay, initial rates method", "value": 59, "unit": "nM"},
      {"measurement": "Enzyme activity, % of control at 200 μM (third column of Table 5)", "setting": "[1]; head of Table 5 c4 prints 200 μM, initial rate (first 12 min)", "value": "39 ±2.5 % of control"},
      {"measurement": "Kd (1:1 kinetic and steady-state models)", "setting": "[2]", "value": "consistent with IC50 of the biochemical assay"},
      {"measurement": "mode of inhibition", "setting": "[3]; Lineweaver–Burk analysis, 200 nM and 2 μM", "value": "competitive inhibitor"},
      {"measurement": "kcat", "setting": "[3]; with 200 nM 41", "value": 0.040, "unit": "s⁻¹"},
      {"measurement": "kcat", "setting": "[3]; with 2 μM 41", "value": 0.057, "unit": "s⁻¹"},
      {"measurement": "activity against MTH1", "setting": "[4]", "value": "low or negligible"},
      {"measurement": "activity against dUTPase", "setting": "[5]", "value": "low or negligible"},
      {"measurement": "activity against NUDT16", "setting": "[6]", "value": "low or negligible"},
      {"measurement": "activity against hABH2", "setting": "[7]", "value": "low or negligible"},
      {"measurement": "activity against hABH3", "setting": "[8]", "value": "low or negligible"},
      {"measurement": "activity against SMUG1", "setting": "[9]", "value": "low or negligible"},
      {"measurement": "toxicity at 10 μM", "setting": "[10]; HEK293T (one of two human cell lines), 10 μM", "value": "no toxicity"},
      {"measurement": "cytotoxicity (MTT)", "setting": "[10]; HEK293T, 10 nM to 10 μM, 24 h", "value": "little or no cytotoxicity"},
      {"measurement": "apparent toxicity (MTT)", "setting": "[10]; HEK293T, 100 μM, 24 h", "value": "30–50%"},
      {"measurement": "toxicity at 10 μM", "setting": "[11]; HeLa (one of two human cell lines), 10 μM", "value": "no toxicity"},
      {"measurement": "cytotoxicity (MTT)", "setting": "[11]; HeLa, 10 nM to 10 μM, 24 h", "value": "little or no cytotoxicity"},
      {"measurement": "apparent toxicity (MTT)", "setting": "[11]; HeLa, 100 μM, 24 h", "value": "30–50%"},
      {"measurement": "recovery", "setting": "[12]; A-to-B", "value": 65, "unit": "%"},
      {"measurement": "Papp avg", "setting": "[12]; A-to-B", "value": 12.5, "unit": "×10⁻⁶ cm/s"},
      {"measurement": "Papp R1", "setting": "[12]; A-to-B", "value": 14.2, "unit": "×10⁻⁶ cm/s"},
      {"measurement": "recovery", "setting": "[12]; B-to-A", "value": 79, "unit": "%"},
      {"measurement": "efflux ratio", "setting": "[12]; B-to-A / A-to-B", "value": 6.2},
      {"measurement": "Papp avg", "setting": "[12]; B-to-A", "value": 77.4, "unit": "×10⁻⁶ cm/s"},
      {"measurement": "Papp R1", "setting": "[12]; B-to-A", "value": 63.5, "unit": "×10⁻⁶ cm/s"},
      {"measurement": "increase of 8-oxodG levels in DNA relative to mock-treated controls", "setting": "[13]", "value": 25, "unit": "%"},
      {"measurement": "inhibition of probe signal", "setting": "[14]", "value": 64, "unit": "%"},
      {"measurement": "inhibition of probe signal", "setting": "[15]", "value": 95, "unit": "%"}
    ]}
  ]
}
